# Measurements gathered from unrelated publications.
# Compare with care: the assays were run in different laboratories.
# Target: Serine/threonine-protein kinase Nek2 (NEK2, Homo sapiens, UniProt P51955)
# One construct used (P51955 1-445): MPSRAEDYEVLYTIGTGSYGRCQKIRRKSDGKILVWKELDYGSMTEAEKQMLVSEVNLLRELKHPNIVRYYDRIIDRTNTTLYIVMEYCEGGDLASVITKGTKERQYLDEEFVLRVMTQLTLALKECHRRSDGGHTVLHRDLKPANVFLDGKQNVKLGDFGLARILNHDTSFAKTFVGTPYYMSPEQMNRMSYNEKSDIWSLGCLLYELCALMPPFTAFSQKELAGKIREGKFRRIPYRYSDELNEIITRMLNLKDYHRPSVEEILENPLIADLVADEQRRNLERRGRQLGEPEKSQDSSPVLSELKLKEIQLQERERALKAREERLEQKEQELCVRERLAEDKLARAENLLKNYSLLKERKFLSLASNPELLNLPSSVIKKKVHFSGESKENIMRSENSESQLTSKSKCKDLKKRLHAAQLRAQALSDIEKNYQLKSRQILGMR
Structure (SMILES),observed,method,tested at,remaining binding
O=C(N[C@H]1CCCCC/C=C\C2C[C@@]2(C(=O)O)NC(=O)[C@@H]2C[C@@H](Oc3ccncc3)CN2C1=O)OC1CCCC1 (some centres unmarked),binding,competition with immobilised ligand,1 µM,94%
O=C(Nc1c[nH]nc1C(=O)NC1CCNCC1)c1cc(F)cc(F)c1,binding,competition with immobilised ligand,1 µM,93%
NS(=O)(=O)c1cc(NC(=O)C2(c3ccccc3Cl)CC2)ccc1Oc1cccc(Cl)c1,cell-free assay,competition with immobilised ligand,1 µM,86%
C[C@H]1CCN(c2nccc(-c3cnn4ncccc34)n2)C1,binding,,1 µM,90%
CC(=O)N1CCC(c2ccc(C(=O)NC(=N)N)cc2C(F)(F)F)CC1,cell-free assay,competition with immobilised ligand,1 µM,100%
CN(c1nccc(-c2cnn3ncccc23)n1)C1CC1,binding,,1 µM,100%
C[C@@H](c1ccc(-n2cnc3c(N)ncnc32)cc1)N1CCc2nn(C)c(Cc3ccccc3)c2C1=O,binding,competition with immobilised ligand,0.1 µM,89%
Nc1ncc2c(n1)-c1c([nH]c3ccc(C#CC4CC4)cc13)CCCC2,binding,competition with immobilised ligand,1 µM,87%
C[C@H](c1ccnc(Nc2nc3ccc(-c4cc(N(C)C)ncn4)cc3[nH]2)c1)N1CCN(C(=O)CC(F)(F)F)CC1,cell-free assay,competition with immobilised ligand,0.1 µM,100%
COc1cnc(Nc2cccc(S(N)(=O)=O)c2)nc1N1CCN(c2ccccc2)CC1,binding,competition with immobilised ligand,1 µM,97%
N[C@H]1CCN(c2nccc(-c3cnn4ncccc34)n2)C1,binding,,1 µM,100%
FC(F)(F)Oc1cccc(-c2cnc3ccc(-c4ccncc4)nn23)c1,cell-free assay,competition with immobilised ligand,5 µM,74%
Cn1nc(C(F)(F)F)cc1-c1cnc(N2CCc3cc(S(=O)(=O)Nc4c(F)cc(Cl)cc4F)cc(N4CCCC4=O)c32)nc1,cell-free assay,competition with immobilised ligand,1 µM,100%
CC1CCCN1c1nccc(-c2cnn3ncccc23)n1 (centres unmarked),binding,,1 µM,100%
O=C(NCCCN1CCOCC1)c1ccc(Nc2nccc(-c3cc4ccccc4s3)n2)cc1,binding,competition with immobilised ligand,1 µM,94%
CC1=C(C#N)C(c2ccc3c(c2)c(NC(=O)c2ccccc2C)nn3C)C(C#N)=C(C)N1,cell-free assay,competition with immobilised ligand,1 µM,100%
O=C(c1ccc(Nc2nccc(-c3cc4ccccc4s3)n2)cc1)N1CCC(N2CCCC2)CC1,binding,competition with immobilised ligand,1 µM,95%
COc1ncc2cc3ccccc3nc2c1C#N,cell-free assay,competition with immobilised ligand,5 µM,85%
CN(C)c1nccc(-c2cnc3ncccn23)n1,binding,,1 µM,93%
O=C(c1ccc(Nc2ncc(Cl)c(-c3cc4ccccc4s3)n2)cc1)N1CCC(N2CCCC2)CC1,binding,competition with immobilised ligand,1 µM,83%
